# Experimental data of several laboratories.
# Each line is one published result; the experiments were not run side by side.
# PGR: Progesterone receptor (PGR, Homo sapiens, UniProt P06401)
# MMP13: Collagenase 3 (MMP13, Homo sapiens, UniProt P45452)
# ADRB3: Beta-3 adrenergic receptor (ADRB3, Homo sapiens, UniProt P13945)
SMILES,target,test,conditions,inhibition
CN(CCN1CCC(OC(=O)Nc2ccccc2-c2ccccc2)CC1)C(=O)c1ccc(CN2CCC(C(N)=O)CC2)cc1,PGR,"ligand displacement, radioligand",1 µM,0%
COc1cc(Nc2ncc(F)c(Nc3ccc4c(n3)NC(=O)C(C)(C)O4)n2)cc(OC)c1OC,"Casein kinase I isoform alpha-like (CSNK1A1L, Homo sapiens, UniProt Q8N752)","binding, competition with immobilised ligand",10 µM,0%
C#Cc1n[nH]c2c(-c3cn([C@@H](C)c4ccccn4)c(=O)[nH]c3=O)cc(F)cc12,"Serine/threonine-protein kinase Sgk1 (SGK1, Homo sapiens, UniProt O00141)","enzyme activity, inhibitor",0.1 µM,-0.7%
CN(C)C(=O)COC(=O)Cc1ccc(OC(=O)c2ccc(NC(=N)N)cc2)cc1,MMP13,"enzyme activity, inhibitor",10 µM,24%
C#Cc1n[nH]c2c(-c3cn([C@@H](C)c4ccccc4)c(=O)[nH]c3=O)cc(F)cc12,"Dual specificity protein kinase CLK2 (CLK2, Homo sapiens, UniProt P49760)","enzyme activity, inhibitor",0.1 µM,3.8%
C[C@H](C(=O)N[C@H]1COc2ccccc2[C@@H]1S(C)(=O)=O)c1ccc(F)cc1,"Adenosine receptor A2b (ADORA2B, Homo sapiens, UniProt P29275)",cell-free assay,10 µM,9%
CC(C)C[C@H](NC(=O)[C@H](Cc1ccccc1)NC(=O)c1cnccn1)B(O)O,"Chymase (CMA1, Homo sapiens, UniProt P23946)","enzyme activity, inhibitor",33 µM,84.2%
N=C(N)c1ccc2cc(OC(=O)c3ccc(N=C(N)N)cc3)ccc2c1,MMP13,"enzyme activity, inhibitor",10 µM,75%
COc1ccc(S(=O)(=O)N2CCCCC2)cc1C,PGR,"ligand displacement, radioligand",10 µM,< 30%
COCc1c(-c2cc3cc(C)cc(OC)c3s2)c2c(N)ncnn2c1CN1CCNC(=O)C1,ADRB3,"ligand displacement, radioligand",10 µM,9%
c1ccc(C(NCCNC(c2ccccc2)c2ccccc2)c2ccccc2)cc1,ADRB3,cell-free assay,10 µM,59%
COC(=O)NCCc1c(C(O)c2ccccc2)[nH]c2ccc(OC)cc12 (stereo not shown),"Calmodulin-1 (CALM1, Homo sapiens, UniProt P0DP23)","enzyme activity, inhibitor",50 µM,40 to 50%
O=C(Nc1cccnn1)N1CCN([C@@H]2CCOc3cc(C(F)(F)F)ccc32)CC1,ADRB3,cell-free assay,20 µM,-4%
